Series [1] deals with C. albicans ATCC MYA-2876(S). The series is described as follows: MIC, broth dilution, strain C. The format is cell-based, Candida albicans. The following applies: Candida albicans. The gist of the method: (§1)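 Broth dilution MIC assay on the Candida panel: C. albicans strains A–G, C. glabrata (H), C. krusei (I) and C. parapsilosis (J). Test compounds were delivered in DMSO, with DMSO kept below 1% in the assay. The MIC is reported in µg/mL, with µM in parentheses. Reference antifungals (a polyene and four azoles) were run alongside.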

The test system of series [2] is Aspergillus terreus ATCC MYA-3633. The series is described as follows: MIC, broth dilution, strain M. The format is cell-based. The following applies: Aspergillus terreus. (Broth dilution looks for growth in wells or tubes with falling amounts of substance.)
Series [3] concerns C. albicans ATCC MYA-1003(R). In words: MIC, broth dilution, strain G. Type of series: cell-based, Candida albicans. The settings on record: Candida albicans. In a few lines:
as §1

The test system of series [4] is C. albicans ATCC 90819(R). The series is described as follows: MIC, broth dilution, strain D. The following applies: Candida albicans. Type of series: cell-based, Candida albicans. The gist of the method:
as §1

In series [5] the test system is C. albicans ATCC MYA-2310(S). In words: MIC, broth dilution, strain E. The format is cell-based, Candida albicans. The settings on record: Candida albicans. The gist of the method:
as §1

In series [6] the test system is C. albicans ATCC MYA-1237(R). The series is described as follows: MIC, broth dilution, strain F. Type of series: cell-based, Candida albicans. The settings on record: Candida albicans. The gist of the method: as §1
The test system of the next series is C. albicans ATCC 64124. In words: MIC, broth dilution, strain B. The format is cell-based, Candida albicans. The settings on record: Candida albicans. The gist of the method: as §1
The subject of series [7] is Aspergillus strains (K–M). The series is described as follows: MIC against Aspergillus strains. The following applies: read-out: MIC values against Aspergillus strains. The format is cell-based.
For series [8], the system named is Aspergillus nidulans ATCC 38163. In words: MIC, broth dilution, strain L. The format is cell-based. The settings on record: Aspergillus nidulans.
For series [9], the system named is Candida albicans ATCC 10231. In words: MIC, broth dilution, strain A. Type of series: cell-based. The settings on record: Candida albicans. The gist of the method:
as §1

Series [10] has as its system murine red blood cells (mRBCs). The following applies: data previously presented; cited from earlier work.
Series [11] deals with C. albicans ATCC 64124 (strain B). In words: Time-kill assay. The format is cell-based, Candida albicans.
For series [12], the system named is Aspergillus flavus ATCC MYA-3631. In words: MIC, broth dilution, strain K. Type of series: cell-based. The following applies: Aspergillus flavus.
Series [13] in a line: Mammalian cytotoxicity, resazurin assay, HEK293. The format is cell-based. The settings on record: human, HEK293 cells. Background: Alamar Blue is a resazurin reagent that responds to reducing activity.
The test system of series [14] is C. albicans ATCC 10231 (strain A). In words: ROS induction assay. Type of series: cell-based, Candida albicans. The following applies: 1× and 2× MIC, 1-h treatment; H2O2 1 mM. In a few lines: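 C. albicans ATCC 10231 cells were incubated 1 h at 37 °C with test compound at 1× or 2× MIC, with no drug (negative control), or with 1 mM H₂O₂ (positive control). DCFH-DA (40 µg/mL) was then added. ROS were detected and imaged by fluorescence microscopy.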

Where [15] appears, read: read-out: MIC (MIC-2) in µM (parentheses).
Setting [16] is: read-out: MIC (MIC-0) in µM (parentheses).
The mark [17] stands for this setting: ATCC38163, read-out: MIC (MIC-0).
Where [18] appears, read: ATCC38163, read-out: MIC (MIC-0) in µM (parentheses).

The structures appear in SMILES notation. In brackets after ≈: the same amount, converted by molar mass. Several values for one entry are separate records, joined by “and”; a condition that tells them apart may be missing. Equal values may be shown once. Read-outs that look alike come from different tables or passages of the source.

What is called MIC is the least concentration at which growth counts as inhibited. Take `C[C@@H](c1ncncc1F)[C@](O)(Cn1cncn1)c1ccc(F)cc1F` [VOR, voriconazole]: the minimum inhibitory concentration (MIC) in [1] (read-out: MIC (MIC-2)) worked out at 0.975 µg/mL; in [1] (setting [15]) it was 2.79 µM; in series [2] (read-out: MIC (MIC-0)), 0.12 µg/mL; in [2] (setting [16]), 0.34 µM; in series [3] (read-out: MIC (MIC-2)), 7.8 µg/mL; in series [3] (setting [15]) it was 22.3 µM. Moreover, the minimal inhibitory concentration (MIC) in [4] (ATCC90819, read-out: MIC (MIC-2)) stood at 1.95 µg/mL; in series [4] (ATCC90819, read-out: MIC (MIC-2) in µM (parentheses)), 5.58 µM; in [5] (read-out: MIC (MIC-2)), 1.95 µg/mL; in [5] (setting [15]) it was 5.58 µM; in series [6] (read-out: MIC (MIC-2)), 0.975 µg/mL; in series [6] (setting [15]), 2.79 µM. Besides, the MIC was over 31.2 µg/mL with C. albicans ATCC 64124 (ATCC64124, read-out: MIC (MIC-2)); over 89.3 µM in the series with C. albicans ATCC 64124 (ATCC64124, read-out: MIC (MIC-2) in µM (parentheses)); 0.03 to 0.24 µg/mL (≈ 0.0859 to 0.687 µM) in series [7]; 0.03 µg/mL in series [8] (setting [17]); 0.09 µM in series [8] (setting [18]); 7.8 µg/mL in series [9] (ATCC10231, read-out: MIC (MIC-2)). Also, the MIC in [9] (ATCC10231, read-out: MIC (MIC-2) in µM (parentheses)) was 22.3 µM.
One may read the IC50 as the concentration needed to halve the response being measured. On to `O=c1c2ccccc2[se]n1-c1ccccc1` [Compound 1, ebselen], for which, in series [10], the “concentration until which no significant hemolytic activity was shown” value was 15.6 µg/mL and 56.9 µM. The “time of complete fungal cell death” value in series [11] (1× MIC (12.5 µg/mL)) came to 6 h. Further, the time-kill effect result in [11] (1× MIC (1 12.5, 2a 12.5, 3a 0.39, AmB 3.9 µg/mL)) is reported as “fungicidal”; in [11] (2× MIC (1 25, 2a 25, 3a 0.78, AmB 7.8 µg/mL)), “completely fungicidal”. For the same compound, the “time from which completely fungicidal” value in series [11] (2× MIC) was 3 h. Further, the fungicidal concentration in [11] (time-kill curves) was 12.5 µg/mL and 45.6 µM. Besides, the MIC in series [12] (read-out: MIC (MIC-0)) was 6.25 µg/mL; in [12] (setting [16]) it was 22.8 µM; in series [1] (read-out: MIC (MIC-0)) it was 12.5 µg/mL; in series [1] (setting [16]), 45.6 µM; in series [2] (read-out: MIC (MIC-0)), 1.56 µg/mL; in [2] (setting [16]) it was 5.69 µM. The minimal inhibitory concentration (MIC) in [3] (read-out: MIC (MIC-0)) was determined as 12.5 µg/mL; in [3] (setting [16]), 45.6 µM; in [4] (ATCC90819, read-out: MIC (MIC-0)), 1.56 µg/mL; in series [4] (ATCC90819, read-out: MIC (MIC-0) in µM (parentheses)) it was 5.69 µM; in series [5] (read-out: MIC (MIC-0)) it was 3.13 µg/mL; in series [5] (setting [16]), 11.4 µM. The MIC in [6] (read-out: MIC (MIC-0)) was over 12.5 µg/mL; in series [6] (setting [16]), over 45.6 µM; with C. albicans ATCC 64124 (ATCC64124, read-out: MIC (MIC-0)) it was 12.5 µg/mL; with C. albicans ATCC 64124 (ATCC64124, read-out: MIC (MIC-0) in µM (parentheses)) it was 45.6 µM; in series [8] (setting [17]), 1.56 µg/mL; in series [8] (setting [18]) it was 5.69 µM. Further, the minimal inhibitory concentration (MIC) in series [9] (ATCC10231, read-out: MIC (MIC-0)) worked out at 12.5 µg/mL; in series [9] (ATCC10231, read-out: MIC (MIC-0) in µM (parentheses)) it was 45.6 µM. In addition, the IC50 in series [13] is > 10 µg/mL and > 36.5 µM. Further, the “ROS induction (DCFH-DA fluorescence)” value in series [14] is recorded as “highly fluorescent”.

The values above are taken from article PMC5060091 (ChemMedChem, 2016).
